ChEMBL document CHEMBL4680221, “Discovery of pyrazole derivatives as cellular active inhibitors of histone lysine specific demethylase 5B (KDM5B/JARID1B)” (Eur J Med Chem, 2020)
The source made the active and inactive calls. The rule behind the calls is not given here.

Assays:
[1] = target: T1, Lysine-specific demethylase 5B (Homo sapiens, UniProt Q9UGL1); assay: Inhibition of recombinant human N-terminal FLAG-tagged KDM5B expressed in Sf9 insect cells at 10 uM using biotin-H3K4me as substrate by ALPHA relative to control
T1 sequence (Q9UGL1 whole entry): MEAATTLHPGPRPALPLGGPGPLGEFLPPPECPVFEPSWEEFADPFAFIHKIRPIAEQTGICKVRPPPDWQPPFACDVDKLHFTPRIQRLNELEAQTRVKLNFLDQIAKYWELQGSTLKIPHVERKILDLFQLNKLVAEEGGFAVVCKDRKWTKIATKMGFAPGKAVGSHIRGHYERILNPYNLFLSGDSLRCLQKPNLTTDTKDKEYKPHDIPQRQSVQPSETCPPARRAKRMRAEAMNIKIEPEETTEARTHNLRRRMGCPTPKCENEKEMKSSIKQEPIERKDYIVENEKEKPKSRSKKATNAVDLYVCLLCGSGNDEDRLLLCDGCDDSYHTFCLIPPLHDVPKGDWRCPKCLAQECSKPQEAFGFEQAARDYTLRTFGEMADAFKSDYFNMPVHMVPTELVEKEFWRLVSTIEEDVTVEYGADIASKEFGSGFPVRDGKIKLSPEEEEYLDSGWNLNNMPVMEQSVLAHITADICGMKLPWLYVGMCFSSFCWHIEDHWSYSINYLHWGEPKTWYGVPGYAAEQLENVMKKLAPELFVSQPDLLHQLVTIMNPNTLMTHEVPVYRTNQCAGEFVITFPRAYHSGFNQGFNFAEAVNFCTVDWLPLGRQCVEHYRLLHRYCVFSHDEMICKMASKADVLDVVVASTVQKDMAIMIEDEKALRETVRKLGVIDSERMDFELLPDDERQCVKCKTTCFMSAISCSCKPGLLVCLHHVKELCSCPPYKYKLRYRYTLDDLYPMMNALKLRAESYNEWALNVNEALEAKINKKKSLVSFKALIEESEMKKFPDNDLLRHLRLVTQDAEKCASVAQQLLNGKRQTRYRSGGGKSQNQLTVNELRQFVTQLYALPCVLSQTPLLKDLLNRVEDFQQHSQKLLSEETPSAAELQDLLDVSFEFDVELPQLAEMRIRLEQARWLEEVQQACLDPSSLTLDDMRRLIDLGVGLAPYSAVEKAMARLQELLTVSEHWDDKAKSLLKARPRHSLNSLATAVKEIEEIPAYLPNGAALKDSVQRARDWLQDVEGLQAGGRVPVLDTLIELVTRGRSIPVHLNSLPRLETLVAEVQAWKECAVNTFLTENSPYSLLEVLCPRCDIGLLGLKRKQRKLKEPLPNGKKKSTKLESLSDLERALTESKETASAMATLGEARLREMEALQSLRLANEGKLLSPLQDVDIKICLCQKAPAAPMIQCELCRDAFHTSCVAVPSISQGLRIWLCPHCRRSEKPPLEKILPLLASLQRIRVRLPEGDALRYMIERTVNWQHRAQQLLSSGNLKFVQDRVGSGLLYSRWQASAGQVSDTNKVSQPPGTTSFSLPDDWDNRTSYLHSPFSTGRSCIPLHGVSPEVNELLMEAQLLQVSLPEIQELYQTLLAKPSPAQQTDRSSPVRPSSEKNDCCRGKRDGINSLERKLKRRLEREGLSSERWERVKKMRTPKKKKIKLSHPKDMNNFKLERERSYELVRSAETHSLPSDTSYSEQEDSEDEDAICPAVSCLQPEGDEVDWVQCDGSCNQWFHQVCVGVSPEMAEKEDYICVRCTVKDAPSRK
Summary of the method: (§1)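 ALPHA demethylase assay. Recombinant KDM5B (4 nM) was preincubated with compound, then biotin-H3K4me3 peptide (64 nM) was added. Buffer: 10 μM α-KG, 100 μM ascorbate, 50 μM (NH4)2Fe(SO4)2, 50 mM HEPES pH 7.5, 0.01% Tween 20, 0.1% BSA. Read-out used streptavidin donor and H3K4me1-2 antibody acceptor beads. Data were normalized to blank control and IC50 fitted.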

[2] = target: T1, Lysine-specific demethylase 5B; assay: Inhibition of recombinant human N-terminal FLAG-tagged KDM5B expressed in Sf9 insect cells using biotin-H3K4me as substrate by ALPHA; summary of the method: as §1
[3] = tested on: MKN-45; assay: Antiproliferative activity against human MKN-45 cells assessed as reduction in cell proliferation measured after 4 days by MTS assay; format: functional, cell-based; details: MKN-45, 96 h
Summary of the method: (§2)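 MKN45 cells were seeded at 3×10^3 cells per well and treated for 4 or 6 days, as indicated. Proliferation was read by MTS assay and IC50 derived. Three independent experiments, mean ± SD.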

[4] = Cytotoxicity against human GES1 cells assessed as reduction in cell proliferation at 100 uM by MTS assay relative to control; format: cell-based; details: read-out: Activity
Summary of the method: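 Normal human gastric epithelial GES-1 cells, seeded at 3×10^3 cells per well and exposed to 100 μM. Antiproliferation rate was read by MTS assay.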

[5] = tested on: MKN-45; assay: Antimigratory activity in human MKN-45 cells at 20 uM measured after 24 hrs by transwell assay; format: functional, cell-based
[6] = tested on: MKN-45; assay: Antimigratory activity in human MKN-45 cells at 20 uM measured up to 48 hrs by wound healing assay; format: functional, cell-based; details: time hrs <=48
Summary of the method: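 MKN45 cells were grown to confluence in 24 h, then scratched with a pipette tip and washed with PBS. Medium was changed to fresh medium with 2% FBS plus compound. The wound was photographed by microscope at 0, 6, 12, 24 and 48 h. Three independent experiments.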

[7] = tested on: MKN-45; assay: Antiproliferative activity against human MKN-45 cells assessed as reduction in cell proliferation measured after 6 days by MTS assay; format: functional, cell-based; details: MKN-45, 144 h; summary of the method: as §2
[8] = target: T1, Lysine-specific demethylase 5B; assay: Inhibition of KDM5B in human MKN-45 cells assessed as increase in H3K4me2 accumulation at 20 uM measured after 5 days by Hoechst 33342 staining based immunofluorescence assay; format: cell-based; details: time 5.0 day
Summary of the method: (§3)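 MKN45 cells were seeded and left 24 h, then treated for 5 days. Cells were fixed in 4% paraformaldehyde, permeabilised with 0.1% Triton X-100 for 20 min and blocked with 5% BSA for 1 h. H3K4me2 or H3K4me3 primary antibody was applied at 4°C overnight, followed by Alexa Fluor 488 secondary and Hoechst 33342 (5 µg/mL) nuclear stain. Signal was quantified by high content imaging; three independent experiments.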

[9] = target: T1, Lysine-specific demethylase 5B; assay: Inhibition of KDM5B in human MKN-45 cells assessed as increase in H3K4me3 accumulation at 20 uM measured after 5 days by Hoechst 33342 staining based immunofluorescence assay; format: cell-based; details: time 5.0 day; summary of the method: as §3
[10] = target: T1, Lysine-specific demethylase 5B; assay: Inhibition of KDM5B in human MKN-45 cells assessed as increase in H3K4me1 accumulation at 20 uM measured after 5 days by Western blot analysis; format: cell-based; details: time 5.0 day
Summary of the method: (§4)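 MKN45 cells were treated for 5 days and lysed in RIPA buffer. About 30 µg protein was run on 10% SDS-PAGE and transferred to 0.2 µm nitrocellulose, then blocked with 5% milk in PBS for 2 h. Blots were probed for histone methylation marks with histone 3 as loading control and detected by ECL.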

[11] = target: T1, Lysine-specific demethylase 5B; assay: Inhibition of KDM5B in human MKN-45 cells assessed as increase in H3K4me3 accumulation at 20 uM measured after 5 days by Western blot analysis; format: cell-based; details: time 5.0 day; summary of the method: as §4
[12] = target: T1, Lysine-specific demethylase 5B; assay: Inhibition of KDM5B in human MKN-45 cells assessed as increase in H3K4me2 accumulation at 20 uM measured after 5 days by Western blot analysis; format: cell-based; details: time 5.0 day; summary of the method: as §4
[13] = tested on: MKN-45; assay: Antiproliferative activity against human MKN-45 cells assessed as reduction in cell proliferation measured after 4 days by MTS assay relative to control; format: functional; design: scale not given: the % may be the effect or the level left; details: time 4 day; summary of the method: as §2
[14] = target: T1, Lysine-specific demethylase 5B; assay: Inhibition of KDM5B in human MKN-45 cells assessed as protein stabilization at 0.5 to 30 uM measured after 1 hr by cellular thermal shift assay; format: cell-based; details: dose 0.5-30 µM
Summary of the method: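 MKN45 cells (5×10^5) were treated with compound or DMSO for 1 h, washed in PBS and resuspended in PBS with protease inhibitors. Cells were heated at 46 °C for 3 min, then freeze-thawed three times in liquid nitrogen. KDM5B in the supernatant was measured by western blot with GAPDH control. Repeated three times.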

[15] = tested on: MKN-45; assay: Inhibition of KDM6 in human MKN-45 cells assessed as increase in H3K27me2 accumulation at 20 uM measured after 5 days by Western blot analysis; format: cell-based; details: time 5.0 day; summary of the method: as §4
[16] = tested on: MKN-45; assay: Antiproliferative activity against human MKN-45 cells assessed as reduction in cell proliferation measured after 6 days by MTS assay relative to control; format: functional; design: scale not given: the % may be the effect or the level left; details: time 6 day; summary of the method: as §2
[17] = tested on: MKN-45; assay: Inhibition of KDM4 in human MKN-45 cells assessed as increase in H3K9me3 accumulation at 20 uM measured after 5 days by Western blot analysis; format: cell-based; details: time 5.0 day; summary of the method: as §4
[18] = tested on: MKN-45; assay: Inhibition of KDM4 in human MKN-45 cells assessed as increase in H3K9me2 accumulation at 20 uM measured after 5 days by Western blot analysis; format: cell-based; details: time 5.0 day; summary of the method: as §4

Compound | inhibition [1] | IC50 [2] | other results
O=C(NCCN1CCOCC1)c1c[nH]nc1-c1ccccc1 | 75.7% | 5390 nM | –
CC(C)c1c(-c2ccccc2)[nH]c2c(C#N)cnn2c1=O | – | 10.5 nM | IC50 [3]: 30300 nM; inhibition at 100 µM [4]: < 10%; Activity [5]: Active; Activity [6]: Active; IC50 [7]: 23800 nM
Cc1cncc(C(=O)NCCN2CCOCC2)c1 | 33.6% | > 10000 nM | –
O=C(NCCN1CCOCC1)c1cn(-c2ccccc2)nc1-c1ccncc1 | 81.3% | 237 nM | –
O=C(NCCN1CCOCC1)c1cncc(-c2ccccc2)c1 | 42.5% | > 10000 nM | –
CC(C)c1ccc(-n2cc(C(=O)NCCN3CCOCC3)c(-c3ccccc3)n2)cc1 | 14.8% | > 10000 nM | –
Cc1ccc(-n2cc(C(=O)NCC(C)(C)N3CCOCC3)c(-c3ccccc3)n2)cc1 | 82.4% | 191 nM | –
COc1ccc(-c2nn(-c3ccccc3)cc2C(=O)NCCN2CCOCC2)cc1 | 82.3% | 238 nM | –
Cc1cccc(-n2cc(C(=O)NCCN3CCOCC3)c(-c3ccccc3)n2)c1 | 20.9% | > 10000 nM | –
COc1ccc(-n2nc(-c3ccccc3)nc2C(=O)NCC(C)(C)N2CCOCC2)cc1 | 28% | > 10000 nM | inhibition [8]: inactive; inhibition [9]: inactive; inhibition [10]: inactive; inhibition [11]: inactive; inhibition [12]: inactive; Activity [13]: 10.32%; inhibition [14]: inactive; inhibition [15]: inactive; Activity [16]: 13.24%; Activity [5]: inactive; Activity [6]: inactive; inhibition [17]: inactive; inhibition [18]: inactive
CCc1ccc(-c2nn(-c3ccccc3)cc2C(=O)NCCN2CCOCC2)cc1 | 45.3% | 1350 nM | –
CCc1ccc(-n2cc(C(=O)NCCN3CCOCC3)c(-c3ccccc3)n2)cc1 | 20% | > 10000 nM | –
COc1ccc(-n2cc(C(=O)NCCN3CCOCC3)c(-c3ccccc3)n2)cc1 | 93% | 108 nM | –
COc1ccccc1-n1cc(C(=O)NCC(C)(C)N2CCOCC2)c(-c2ccccc2)n1 | 92.3% | 93.2 nM | –
CC(C)(CNC(=O)c1cn(-c2ccc(Cl)cc2)nc1-c1ccccc1)N1CCOCC1 | 62% | 541 nM | –
C#CCNC(=O)c1cn(-c2ccccc2)nc1-c1ccccc1 | 84.6% | 348 nM | –
Cc1n[nH]cc1C(=O)NCCN1CCOCC1 | 21.5% | > 10000 nM | –
Cc1ccc(NC(=O)c2cn(-c3ccc(C)cc3)nc2-c2ccccc2)cc1 | 79.5% | 323 nM | –

Compound | inhibition [1] | IC50 [2] | other results
Cc1ccccc1-n1cc(C(=O)NCCN2CCOCC2)c(-c2ccccc2)n1 | -7.78% | > 10000 nM | –
COC(=O)CCNC(=O)c1cn(-c2ccc(C)cc2)nc1-c1ccccc1 | 82.1% | 251 nM | –
CC(C)(CNC(=O)c1cn(-c2ccccc2)nc1-c1ccccc1)N1CCN(c2ccccc2)CC1 | 92.3% | 200 nM | –
Cc1ccc(-n2cc(C(=O)N3CCN(CCN4CCCC4)CC3)c(-c3ccccc3)n2)cc1 | 94.2% | 73 nM | –
COc1ccc(-n2cc(C(=O)N3CCN(CCN4CCCC4)CC3)c(-c3ccccc3)n2)cc1 | 17.2% | > 10000 nM | –
O=C(NCCN1CCOCC1)c1cn(-c2ccccc2)nc1-c1ccc(Cl)cc1 | 72% | 572 nM | –
Cc1ccc(-n2nc(-c3ccccc3)nc2C(=O)NCC(C)(C)N2CCOCC2)cc1 | 28.9% | > 10000 nM | –
O=C(NCC1(N2CCOCC2)CCCCC1)c1cn(-c2ccccc2)nc1-c1ccccc1 | -1.95% | > 10000 nM | –
O=C(NCCN1CCOCC1)c1cn(-c2ccccc2)nc1-c1ccccc1 | 76.4% | 310 nM | –
Cc1ccc(-n2cc(C(=O)NCCN3CCOCC3)c(-c3ccccc3)n2)cc1 | 66.8% | 851 nM | –
CC(C)N(CCNC(=O)c1cn(-c2ccccc2)nc1-c1ccccc1)C(C)C | 67% | 2240 nM | –
Cc1ccc(-c2nn(-c3ccc(C)cc3)cc2C(=O)N2CCN(CCN3CCCC3)CC2)cc1 | 76.5% | 851 nM | –
O=C(NCCN1CCOCC1)c1cn(-c2ccccc2)nc1-c1cccs1 | 75.4% | 335 nM | –
O=C(c1cn(-c2ccccc2)nc1-c1ccccc1)N1CCN(CCN2CCCC2)CC1 | 86.6% | 232 nM | –
Cc1ccccc1-c1nn(-c2ccccc2)cc1C(=O)NCCN1CCOCC1 | 9.25% | > 10000 nM | –
CC(C)c1ccc(-c2nn(-c3ccccc3)cc2C(=O)NCCN2CCOCC2)cc1 | -5.81% | > 10000 nM | –
O=C(NCCN1CCOCC1)c1cn(-c2ccc(Cl)cc2)nc1-c1ccccc1 | 8.69% | > 10000 nM | –
